Structures are written as SMILES.

We go through 97 molecules from ChEMBL document CHEMBL4513216, “Probing the Open Global Health Chemical Diversity Library for Multistage-Active Starting Points for Next-Generation Antimalarials” (ACS Infect Dis, 2020).

This data set is described as follows: Toxicity liver stage against HepG2, at 10uM. Conditions: human, HepG2-A16-CD81EGFP cells; read-out: INHIBITION
The format is cell-based. Also noted: test concentration 10 uM, cell line HepG2-A16-CD81EGFP. In short, it runs like this: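 Uninfected HepG2-A16-CD81EGFP cells, 3 × 10^3 per well, 1536-well, plated on prespotted compound at 10 μM final, parasite-free screening media added to match infected plates; puromycin 10 μM positive, DMSO 0.5% negative; run in parallel with 48 h PbLuc assay at 37 °C, 5% CO2; viability by CellTiter-Glo luminescence, normalized to controls.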
As to `Cc1nn(C)c(C)c1C1CCCN1Cc1nc(C2CC2)no1` (configuration not stated), the cytotoxicity at 10 µM is -6.68%. Consider `c1ncc(Nc2nccc(C3CCCCN3CC3CCCCC3)n2)cn1` (configuration not stated), for which the cytotoxicity at 10 µM was 3.32%.

Consider `CCCc1noc(CCC(=O)N2CCCC2c2cccs2)n1` (configuration not stated), for which the cytotoxicity at 10 µM was -14.4%. As for `COCCC(=O)N1CCC(c2cncc(Oc3cccnc3)n2)CC1`, the figure is -9.55%; as for `CC(C)CNC(=O)N1C[C@@H]2CCCN[C@@H]2C1`, 5%; as for `CC(C)OCCCNC(=O)C1CC(=O)N(c2n[nH]c3cccc(F)c23)C1` (configuration not stated), -4.73%. Under `COCCN1CCC1c1cc(N)nc(C)n1` (configuration not stated) stands 7.75%; under `COc1ccc(CN(C)C(=O)CSc2nnc(N)s2)c(OC)c1OC`, 7.59%; under `Cc1cccc(-n2nc(CC(C)C)nc2CCn2ccc(=O)[nH]c2=O)c1`, -3.7%. Under `O=C(O)C1(Cc2ccc(Cl)cc2)CCN(c2ncccc2F)CC1` stands -1.29%. Take `COCCC(=O)N1CC2(CCN(Cc3ccoc3)C2)C1`: the cytotoxicity at 10 µM was determined as 8.47%. As for `Cc1noc(C)c1CC(=O)N1CCCC(c2noc(C(C)C)n2)C1` (configuration not stated), the figure is 1.48%; as for `CC(C)c1noc(CN2CCOCC2C)n1` (configuration not stated), 3.95%; as for `CSCCc1nc(C(C)C)nn1-c1ccncc1C`, 1.63%.

For `CNC(=O)C1(c2cnccn2)CCCN1C(=O)c1ccc(F)cc1` (configuration not stated), the cytotoxicity at 10 µM was 0.918%. Under `Cc1cccc(C)c1OCC(=O)NC(C)c1nnc2n1CCC2` (configuration not stated) stands -3.09%; under `Cc1cc(C(=O)N2CCOC(c3ccc(Cl)c(Cl)c3)C2)[nH]n1` (configuration not stated), 4.55%. Under `CC(C)c1nn(C)c(N(C)C)c1CNC(C)c1ccccc1F` (configuration not stated) stands -2.97%; under `CCOCCC(=O)N1CCCCC1CCn1cccn1` (configuration not stated), -0.168%; under `CC(C)N(CC(N)=O)C(=O)CCC(=O)c1ccc(F)cc1F`, 0.529%.

As for `CC(C)(C)n1cc(CNC2CCN(C(=O)c3ccoc3)CC2)cn1`, the cytotoxicity at 10 µM amounted to 6.35%.

As to `COCC(=O)NC(C)Cc1ccc(Br)cc1` (configuration not stated), the cytotoxicity at 10 µM was -1.01%. Under `CC(CNC(=O)N(C)Cc1ccco1)N1CCc2sccc2C1` (configuration not stated) stands -13.7%; under `COc1ccccc1C(O)CNc1c(C#N)c(=O)n(C)c(=O)n1C` (configuration not stated), -2.9%.

`CC(C)c1nnc2n1CCN(c1nc3ccccc3o1)C2`: the cytotoxicity at 10 µM came to 4.12%. As for `CC(=O)N1CCN(C(=O)C(C)OCC(F)(F)F)CC1` (configuration not stated), the figure is -10.8%; as for `CCn1cnnc1CN(C)C(=O)C1CCC(=O)N(CC2CCCCC2)C1` (configuration not stated), -1.33%; as for `O=C(NC[C@H]1OC[C@@H](NC2CCC(F)(F)CC2)[C@@H]1O)c1cccs1`, -7.34%. With `CCN1CCC(c2cncc(N(C)C)n2)CC1`, the cytotoxicity at 10 µM was found to be 5.12%. In the case of `Cc1ccccc1C1(C(=O)NCCN2CCCCC2C)CCOCC1` (configuration not stated), the cytotoxicity at 10 µM was -1.69%. For the molecule `Cc1cc(C(=O)N2CC(O)CO2)c2cccc(C)c2n1` (configuration not stated), the cytotoxicity at 10 µM is 7.13%. As for `CCc1nc(CN2CCCC2c2c(C)nn(C)c2OC)no1` (configuration not stated), the figure is -6.07%.

Turning to `COc1c(CNC2CCc3cc(C)ccc32)c(C)nn1C` (configuration not stated), the cytotoxicity at 10 µM is -0.0225%. As for `COCCN1CCc2cc(C(=O)NCC3CC3)c(NC(C)C)nc2CC1`, the figure is 73.6%; as for `CN1CCCC1c1ccc(N2CCOCC2)cn1` (configuration not stated), -2.21%; as for `Cc1ccc(F)cc1C(=O)N1CCOCC12CCCC2`, -8.68%. `c1cc(CNCC2Cn3nncc3CO2)cs1` (configuration not stated): the cytotoxicity at 10 µM was determined as 6.13%. Under `CCn1nc2c(cc1=O)CN(Cc1nc(-c3cccnc3)no1)CC2` stands -5.86%; under `CCS(=O)(=O)N1CCC(c2nnc(C3CC3)o2)CC1`, -10.7%. As for `Cc1ccc(CN2CC[C@@H]3OCCN(S(C)(=O)=O)[C@H]3CC2)s1`, the figure is 3.91%; as for `Cn1cccc1C(=O)N1C[C@@H]2CC[C@H]1CN(Cc1cscn1)C2`, 2.9%; as for `Cn1cc(CCC(=O)NCc2ccccc2OC(C)(C)C)cn1`, 6.67%. Under `O=c1c2cccnc2cnn1CC(O)c1ccc(F)c(F)c1` (configuration not stated) stands -7.44%; under `CCn1cnnc1CNC(=O)N1CCN(c2cccc(OC)c2)CC1`, -8.62%; under `CS(=O)(=O)N1CCC(C(=O)NCCNc2ncccn2)CC1`, -8.11%. With `O=C(CCn1ccc2ccc(F)cc21)/N=c1\[nH]nc(C2CCCO2)s1` (configuration not stated), the cytotoxicity at 10 µM is -0.0308%. As for `CC(C)(C)c1ccc2c(c1)CCN2C(=O)c1[nH]c(=O)[nH]c(=O)c1N`, the figure is 7.22%; as for `Cn1cnc(S(=O)(=O)N2CCCc3cc(F)cc(F)c32)c1Cl`, -0.767%; as for `O=C(Nc1nc2c(s1)CNCC2)NC1CCCC1`, -2.37%.

Consider `Cc1cc(CN2C[C@H](N3CCOCC3)[C@@H]3OCCC[C@@H]32)oc1C`, for which the cytotoxicity at 10 µM was -139%. Under `O=C1NCCN1C1CCN(CCOc2ccccc2F)CC1` stands -3.63%; under `CN(Cc1ccccc1)CC(O)Cn1cnc2cc(F)ccc2c1=O` (configuration not stated), -5.28%. Turning to `CC(C)[C@@H]1CN(CCCOc2ccc(F)cc2)C[C@H]1NS(C)(=O)=O`, the cytotoxicity at 10 µM was -46.4%.

Turning to `Cc1nc(C(C)C)sc1C(=O)NCCNc1ncccn1`, the cytotoxicity at 10 µM is -2.02%. As for `CCNC(=O)CN1CCOC(c2ccccc2C(F)(F)F)C1` (configuration not stated), the figure is 3.09%.

Take `O=C1CCC2(CCCN(Cc3nnc(C4CC4)o3)C2)CN1CCO` (configuration not stated): the cytotoxicity at 10 µM amounted to 5.14%. As for `CC(CC(=O)N1CCN(c2cnccn2)CC1)c1ccc(F)cc1` (configuration not stated), the figure is -48%; as for `COc1c(CNCc2cccnc2OC(C)C)c(C(C)C)nn1C`, 11.1%; as for `O=C(NCc1ccc(OCC2CC2)nc1)c1c(F)cccc1F`, 1.49%. As for `COc1cnc(C2(O)CCN(C(=O)c3scnc3C)CC2)c(OC)n1`, the figure is -6.41%.

Consider `Cc1nn(CC(=O)N2CCCC2Cn2cccn2)c(C)c1Cl` (configuration not stated), for which the cytotoxicity at 10 µM came out at 2.27%.

With `Cc1cccc(CN2CCC(c3nnsc3S(C)(=O)=O)CC2)n1`, the cytotoxicity at 10 µM is -8.69%. As for `FC(F)(F)Cn1ccnc1CN1CCCC1c1noc(C2CC2)n1` (configuration not stated), the figure is 1.78%; as for `CCOC(=O)CC(C)Nc1nc(C2CCCC2)nc2c1cnn2C` (configuration not stated), -43.1%. For `CN(C)C(=O)C1CCN(c2cncc(-n3cccn3)n2)CC1`, the cytotoxicity at 10 µM is -10.9%. As for `Cc1nc(C2CCCN2C(=O)COCCOc2ccccc2)no1` (configuration not stated), the figure is -5.82%.

In the case of `Cc1ccc(C)c(-n2ncc(C(=O)NCC3COC(C)(C)O3)c2N)c1` (configuration not stated), the cytotoxicity at 10 µM is -4.06%. Under `CSCCCN1C(=O)CC[C@H]2CN(Cc3ncc[nH]3)CC[C@H]21` stands 7.4%; under `O=C(COc1coc(CN2CCCC2)cc1=O)Nc1cc(Cl)ccc1Cl`, -1.71%. As for `Cc1ccc(F)c2c1CCCN2CC(=O)NC1CCS(=O)(=O)C1` (configuration not stated), the figure is -11.9%. `CC(NC(=O)C1CCN(C(=O)C2CC2)CC1)c1nncn1C(C)C` (configuration not stated): the cytotoxicity at 10 µM came out at 1.33%. Under `Cc1nn(CC(=O)N(C)Cc2nncn2C(C)C)c(=O)c2ccccc12` stands 3.1%; under `O=C(CCc1cc2n(n1)CCN(CCCn1cccc1)C2)N1CCCC1`, -15.4%; under `CCc1ccc(CNC(=O)CCNS(=O)(=O)c2cn(C)c(C)n2)s1`, 6.13%. As for `Cc1ccc(N(CC(=O)N2CCCCC2)C(=O)C2COCCO2)cc1` (configuration not stated), the figure is 13.6%; as for `Cc1ccccc1N1CCCN(c2ccncn2)CC1`, 24.9%; as for `CC(C)Cn1cnc2ccc(NC(=O)CCCn3cccn3)cc2c1=O`, -4.06%. Under `CCc1noc(CS(=O)(=O)CC=C(C)C)n1` stands 5.41%.

Turning to `CCOCC1CN(C(=O)c2cnoc2C)Cc2cnn(C)c21` (configuration not stated), the cytotoxicity at 10 µM was 0.384%.

Consider `CC(C)C(C(N)=O)c1cccc(Cl)c1` (configuration not stated), for which the cytotoxicity at 10 µM is 3.82%. As for `O=C(Cn1nnn(-c2cccs2)c1=O)NCC1CCOC1` (configuration not stated), the figure is -40.4%. Under `O=C1CC(c2cccnc2)C2(CCN(C(=O)N3CCOCC3)CC2)N1` (configuration not stated) stands -79.5%; under `Cc1nc(CCCNC(=O)C2CC(=O)N(C(C)(C)C)C2)sc1C` (configuration not stated), -6.86%; under `CCc1ccc(CNC(=O)CCc2nnc(-c3ccc(C)s3)o2)nc1`, -3.65%. Turning to `COc1cccc([C@H]2CN(C(=O)c3cc(C)on3)C[C@@H]2N)c1`, the cytotoxicity at 10 µM turned out to be 3.14%. As for `Cc1cnn(C2CN(CC(=O)NCC(C)C)C2)c1`, the figure is -1.33%; as for `CN(C)c1nccc(N2CCO[C@H]3CN(Cc4ccco4)C[C@H]32)n1`, -122%; as for `CN1CC(C)(C)CN(C(=O)CCc2ccccc2)CC1=O`, -0.191%. With `Cc1nccn1C1CCCN(C(=O)c2ccc3nnc(C)n3c2)C1` (configuration not stated), the cytotoxicity at 10 µM worked out at 2.01%. As to `Cc1[nH]c(-c2ccccc2)nc1C(=O)N1CCc2[nH]cnc2C1C(=O)O` (configuration not stated), the cytotoxicity at 10 µM was 2.43%. Under `Cc1ccc(CN2C[C@@H](N(C)C)[C@H]3OCCC[C@H]32)o1` stands -136%; under `Cc1cc(C(=O)N2C[C@H](CO)C[C@H](CN3CCOCC3)C2)cnc1C`, 3.98%; under `Cc1cc(NC(=O)NCCc2ccc(S(N)(=O)=O)cc2)n(C)n1`, -3.39%. For the molecule `CC(C)CC(=O)Nc1ccccc1Oc1ccsc1C(=O)O`, the cytotoxicity at 10 µM came out at 6.2%.

`O=C(Nc1nccs1)NC1CCN(Cc2ccccc2)CC1`: the cytotoxicity at 10 µM was -7.07%. Under `O=C(Cc1cnc(-c2c(Cl)cccc2Cl)s1)N1CCC2(CC1)OCCO2` stands -0.367%; under `N#CC1(c2ccccc2)CCN(C(=O)C2CCCN(C(N)=O)C2)CC1` (configuration not stated), -22.2%.
